Assay [1] addresses D(2) dopamine receptor (Rattus norvegicus) (UniProt P61169). In words: Percent intrinsic activity was determined by measuring the formation of cAMP on Dopamine receptor D2 in vitro in rat intermediate lobe. The format is functional.
The next assay concerns the target D(1A) dopamine receptor (Rattus norvegicus, UniProt P18901). In words: Binding affinity was determined by measuring the ability to displace [125I]SCH-23982 from Dopamine receptor D1 in rat caudate (in vitro). The essentials:
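Homogenized rat caudate was used as the tissue source. [¹²⁵I]SCH23982 was the displaced radioligand, and affinity was expressed as Ki. Values are means with the SEM range.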

For assay [2], the target named is T1, D(2) dopamine receptor (Rattus norvegicus, UniProt P61169). In words: Formation of cAMP on Dopamine receptor D2 in vitro in rat intermediate lobe. In kind it is functional.
T1 sequence (P61169 whole entry): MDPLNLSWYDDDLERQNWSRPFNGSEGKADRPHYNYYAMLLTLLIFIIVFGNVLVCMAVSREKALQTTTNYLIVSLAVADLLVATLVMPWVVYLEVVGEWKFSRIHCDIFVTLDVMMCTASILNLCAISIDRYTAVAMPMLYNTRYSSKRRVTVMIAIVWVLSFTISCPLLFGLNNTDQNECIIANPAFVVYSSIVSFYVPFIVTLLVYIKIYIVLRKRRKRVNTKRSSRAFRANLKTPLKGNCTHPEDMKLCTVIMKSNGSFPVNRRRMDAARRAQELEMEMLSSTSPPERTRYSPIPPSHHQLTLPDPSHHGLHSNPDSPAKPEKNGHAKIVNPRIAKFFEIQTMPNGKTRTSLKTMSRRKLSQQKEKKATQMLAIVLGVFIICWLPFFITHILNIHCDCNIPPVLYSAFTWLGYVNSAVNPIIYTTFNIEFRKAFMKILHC
Assay [3] deals with T1, D(2) dopamine receptor. In words: Binding affinity was determined by measuring the ability to displace [125I]N-(p-aminophenethyl)-spiroperidol from Dopamine receptor D2 in rat caudate (in vitro). The essentials: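 Homogenized rat caudate was the tissue, and [¹²⁵I]-N-(p-aminophenethyl)spiroperidol was the radioligand displaced. Values are means with the SEM range.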

Values joined by “and” are separate entries in the source; they are usually repeats but may differ in a detail not shown here. Identical values can stand only once. Bounds are passed on as bounds.

D(2) dopamine receptor (Rattus norvegicus), sequence (P61169 whole entry): as above
D(1A) dopamine receptor, sequence (P18901 whole entry): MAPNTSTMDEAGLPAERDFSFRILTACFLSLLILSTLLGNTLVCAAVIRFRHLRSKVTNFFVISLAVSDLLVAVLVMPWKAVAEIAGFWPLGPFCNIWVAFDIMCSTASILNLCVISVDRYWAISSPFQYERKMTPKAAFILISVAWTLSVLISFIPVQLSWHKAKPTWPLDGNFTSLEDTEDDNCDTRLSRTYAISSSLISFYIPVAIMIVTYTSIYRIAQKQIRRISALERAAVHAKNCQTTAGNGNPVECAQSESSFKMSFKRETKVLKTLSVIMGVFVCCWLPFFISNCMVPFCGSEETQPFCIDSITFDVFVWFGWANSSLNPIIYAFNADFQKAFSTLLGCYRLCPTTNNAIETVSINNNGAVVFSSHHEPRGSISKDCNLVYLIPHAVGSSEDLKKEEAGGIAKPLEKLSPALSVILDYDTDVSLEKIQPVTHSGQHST

For the compound `NC[C@@H]1O[C@H](c2ccccc2)Cc2c1ccc(O)c2O` (stereo in doubt; form 2) [listing 1 of 2 here], in assay [1], the IA is 98% and 101%.
Consider `NCC1OCCc2c1ccc(O)c2O` (stereo not given) [listing 1 of 3 here], for which the Ki is 1030 nM on D(1A) dopamine receptor and 4610 nM on D(2) dopamine receptor [3]. The EC50 at D(2) dopamine receptor [2] was determined as 2850 nM.
With `NC[C@@H]1O[C@H](c2ccccc2)Cc2c1ccc(O)c2O` (stereo in doubt; form 1) [listing 1 of 2 here], the EC50 on D(2) dopamine receptor [2] is 3910 nM and 10200 nM. Moreover, the Ki on D(2) dopamine receptor [3] was 776 nM and 807 nM.
For `NCC1OCCc2c1ccc(O)c2O` (stereo not given) [listing 2 of 3 here], the Ki is 1030 nM at D(1A) dopamine receptor and 4610 nM on D(2) dopamine receptor [3]. Further, it took 2850 nM to reach a half-maximal effect on D(2) dopamine receptor [2] (EC50).
Turning to `NC[C@@H]1O[C@H](c2ccccc2)Cc2c1ccc(O)c2O` (stereo in doubt; form 1) [listing 2 of 2 here], the IA in assay [1] is 101% and 98%.
Turning to `NC[C@H]1O[C@@H](c2ccccc2)Cc2c1ccc(O)c2O`, the EC50 on D(2) dopamine receptor [2] was > 10000 nM. For the same compound, the Ki at D(2) dopamine receptor [3] is > 10000 nM.
On to `NC[C@@H]1O[C@H](c2ccccc2)Cc2c1ccc(O)c2O` (stereo in doubt; form 2) [listing 2 of 2 here], for which the EC50 at D(2) dopamine receptor [2] is 10200 nM and 3910 nM. Also, the Ki at D(2) dopamine receptor [3] is 807 nM and 776 nM.
In the case of `NCC1OCCc2c1ccc(O)c2O` (stereo not given) [listing 3 of 3 here], the IA in assay [1] turned out to be 96%.

As a reminder, the Ki is a dissociation constant, usually derived from enzyme kinetics or from competition with a known ligand. The term EC50 denotes the concentration that produces a half-maximal response. High values mean a less potent agent, low ones a more potent agent.

Values taken from ChEMBL document CHEMBL1125128, “(1R,3S)-1-(aminomethyl)-3,4-dihydro-5,6-dihydroxy-3-phenyl-1H-2-benzopyran: a potent and selective D1 agonist” (J Med Chem, 1990).
